Usually IC50 stands for the concentration at which inhibition is half-maximal. The low end stands for inhibition by little substance, the high end for a need for much substance.

This passage reports IC50 and Activity results from ChEMBL document CHEMBL1137562, “Synthesis and structure-activity relationships of 16-modified analogs of 2-methoxyestradiol” (Bioorg Med Chem, 2007).

One experiment relates to HUVEC. The experiment in a line: Antiproliferative activity against human HUVECs after 48 hrs. The experiment is classed as cell-based. The method, boiled down: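 HUVEC kept in EGM, plated at 5000 cells/well and left to attach overnight. Cells were exposed to increasing drug concentrations for 48 h at 37 °C. DNA synthesis was read by colorimetric BrdU ELISA. Each concentration was run in triplicate in at least two independent experiments, reported as mean ±SD.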

Another experiment deals with MDA-MB-231. The experiment in a line: Antiproliferative activity against human MDA-MB-231 cells after 48 hrs. As to conditions: MDA-MB-231, 48 h. The experiment is classed as functional, cell-based. The method, boiled down: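 MDA-MB-231 cells kept in DMEM with 10% FBS, 2 mM L-glutamine and penicillin/streptomycin, plated at 2000 cells/well and left to attach overnight. Cells were exposed to increasing concentrations for 48 h. Proliferation was read as DNA synthesis by colorimetric BrdU ELISA. Triplicates in at least two independent experiments, reported as mean ±SD.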

The next experiment concerns MCF7. The experiment in a line: Antiproliferative activity against human MCF7 cells after 8 to 10 days relative to 2-methoxyestradiol. The experiment is classed as functional. The method in brief:
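Estrogen-dependent MCF-7 cells (passage 60–90) plated at 20–30,000 cells/well and left overnight. Cells were washed and starved 3 days in phenol red-free IMEM with 2% charcoal-dextran-stripped FBS, then treated with increasing concentrations in the same medium, refreshed every 2–3 days. Cells were Coulter-counted after 8 or 10 days. Triplicates in at least two independent experiments; stimulation index relative to 2-methoxyestradiol (1.00).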

For `CCC[C@@H]1C[C@H]2[C@@H]3CCc4cc(O)c(OC)cc4[C@H]3CC[C@]2(C)[C@H]1O`, the results for the IC50 in the experiment on HUVEC and in the experiment on MDA-MB-231 were 6.55 µM and 35.1 µM, respectively. The compound also returned an Activity in the experiment on MCF7 of 0.83.

Take `COc1cc2c(cc1O)CC[C@@H]1[C@@H]2CC[C@]2(C)[C@@H](O)CC[C@@H]12` [2-METHOXYESTRADIOL]: the IC50 in the experiment on HUVEC came to 0.84 µM; with MDA-MB-231 it was 1 µM.

For the compound `CCCC[C@@H]1C[C@H]2[C@@H]3CCc4cc(O)c(OC)cc4[C@H]3CC[C@]2(C)[C@H]1O`, the values for the IC50 in the experiment with HUVEC and in the experiment with MDA-MB-231 were 18.2 µM and 27.9 µM, respectively. The compound further returned an Activity with MCF7 of 0.73.

Consider `CC[C@@H]1C[C@H]2[C@@H]3CCc4cc(O)c(OC)cc4[C@H]3CC[C@]2(C)[C@H]1O`, for which the IC50 worked out at 1.35 µM with HUVEC and 3.59 µM in the experiment on MDA-MB-231. This compound had an Activity in the experiment with MCF7 of 1.09.

Take `COc1cc2c(cc1O)CC[C@@H]1[C@@H]2CC[C@]2(C)[C@@H](O)[C@H](C)C[C@@H]12`: the IC50 with HUVEC was 0.35 µM; with MDA-MB-231, 0.74 µM. The compound also displayed an Activity with MCF7 of 2.07.

On to `COc1cc2c(cc1O)CC[C@@H]1[C@@H]2CC[C@]2(C)[C@@H](O)[C@H](CN(C)C)C[C@@H]12`, for which the IC50 worked out at 36.8 µM in the experiment on HUVEC and 22.7 µM in the experiment on MDA-MB-231. The same compound registered an Activity with MCF7 of 1.43.

Consider `COc1cc2c(cc1O)CC[C@@H]1[C@@H]2CC[C@]2(C)[C@@H](O)[C@@H](C)C[C@@H]12`, for which the results for the IC50 with HUVEC and in the experiment on MDA-MB-231 were 2.26 µM and 2.4 µM, respectively. The compound further displayed an Activity with MCF7 of 1.62.

With `COc1cc2c(cc1O)CC[C@@H]1[C@@H]2CC[C@]2(C)[C@@H](O)[C@H](CO)C[C@@H]12`, the IC50 in the experiment on HUVEC worked out at 2.92 µM; in the experiment with MDA-MB-231, 4.26 µM. In the experiment with MCF7, the Activity was 0.93.

For `CCC[C@H]1C[C@H]2[C@@H]3CCc4cc(O)c(OC)cc4[C@H]3CC[C@]2(C)[C@H]1O`, the values for the IC50 in the experiment with HUVEC and in the experiment with MDA-MB-231 were 17.1 µM and 45.1 µM, respectively. The same compound yielded an Activity with MCF7 of 0.93.

Consider `COc1cc2c(cc1O)CC[C@@H]1[C@@H]2CC[C@]2(C)[C@@H](O)[C@H](CC(C)C)C[C@@H]12`, for which the concentration for half-maximal inhibition (IC50) amounted to 7.15 µM with HUVEC and 38.3 µM in the experiment with MDA-MB-231. This compound had an Activity with MCF7 of 0.41.

As for `CCCC[C@H]1C[C@H]2[C@@H]3CCc4cc(O)c(OC)cc4[C@H]3CC[C@]2(C)[C@H]1O`, the values for the IC50 in the experiment with HUVEC and with MDA-MB-231 were 8.17 µM and 37.9 µM, respectively. The Activity with MCF7 amounted to 0.82.

On to `COc1cc2c(cc1O)CC[C@@H]1[C@@H]2CC[C@]2(C)[C@@H](O)[C@@H](CO)C[C@@H]12`, for which the IC50 amounted to 6.36 µM with HUVEC and 6.09 µM in the experiment on MDA-MB-231. In the experiment on MCF7, this compound had an Activity of 1.14.
